Screening results (PubChem)
STEP inh – STEP phosphatase inhibitors, primary screen, biochemical, fluorescence intensity, uHTS; recombinant STEP, OMFP fluorogenic substrate; inhibition, % at 20 µM; 360,000 compounds, 0.25% hits; Tyrosine-protein phosphatase non-receptor type 5 (Homo sapiens), P54829; AID 588621, 2011;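 active = inhibition at 20 µM, scaled per plate between control wells, above about 37%, limit read from the data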
Target sequence (P54829 whole entry, looked up): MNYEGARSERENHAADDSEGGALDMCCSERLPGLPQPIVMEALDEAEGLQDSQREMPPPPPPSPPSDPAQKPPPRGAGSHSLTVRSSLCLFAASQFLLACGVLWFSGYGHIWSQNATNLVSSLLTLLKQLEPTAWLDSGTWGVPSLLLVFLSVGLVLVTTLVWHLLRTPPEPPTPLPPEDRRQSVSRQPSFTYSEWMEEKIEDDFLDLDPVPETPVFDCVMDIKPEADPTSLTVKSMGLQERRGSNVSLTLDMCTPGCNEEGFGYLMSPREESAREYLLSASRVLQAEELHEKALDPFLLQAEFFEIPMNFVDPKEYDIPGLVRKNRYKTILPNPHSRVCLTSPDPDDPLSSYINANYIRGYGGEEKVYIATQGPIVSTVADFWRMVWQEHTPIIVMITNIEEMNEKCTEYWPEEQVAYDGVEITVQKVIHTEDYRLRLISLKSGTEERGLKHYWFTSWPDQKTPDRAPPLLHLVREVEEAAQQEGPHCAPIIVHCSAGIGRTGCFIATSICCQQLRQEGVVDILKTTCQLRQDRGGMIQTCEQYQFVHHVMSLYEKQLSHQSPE
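Measure: Control-normalized % inhibition with plate pattern correction | Test system: STEP phosphatase, cell-free reaction | Medium: pH 6.0 Bis-Tris with DTT and Tween 20 | Technique: Fluorescence, 480/540 nm | Times: Reaction 20 min, ambient temperature | Doses: Single compound dose of 20 µM, 1% DMSO final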
SUMO1 PPI mod – modulators of SUMO1 protein-protein interactions, primary screen, biochemical, uHTS; Small ubiquitin-related modifier 1 (Homo sapiens), P63165; SUMO1 binding to a labelled peptide, TR-FRET, 1 h; inhibition, % at 20 µM; 360,000 compounds, 0.33% hits; AID 602429, 2012; in the data active = inhibition above about 37%
FAS-TE inh – FAS thioesterase domain inhibitors, primary screen, biochemical, fluorescence intensity, uHTS. Fatty acid synthase (Homo sapiens), P49327. recombinant FAS-TE, OMFH fluorogenic substrate, fluorescence endpoint. inhibition, % at 15 µM. 360,000 compounds, 0.67% hits. AID 602261, 2012;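 active = compounds whose normalised, plate-corrected inhibition of enzyme fluorescence in the single-dose primary screen is 50% or more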
LMPTP inh – LMPTP phosphatase inhibitors, primary screen, biochemical, fluorescence intensity, uHTS; Low molecular weight phosphotyrosine protein phosphatase (Homo sapiens), P24666; 360,000 compounds, 0.22% hits; inhibition, % at 20 µM; recombinant LMPTP-A, OMFP fluorogenic substrate;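 active = compounds that cut the enzyme signal by at least half of the control window in the single-dose screen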
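Test system: LMPTP-A phosphatase enzyme. Amount: LMPTP-A at 0.625 nM final in the reaction. Reagent: OMFP substrate, 400 µM final. Times: 50 min at room temperature. Signal: endpoint fluorescence intensity from OMFP dephosphorylation. Read-out basis: % inhibition. Benchmarks: no-enzyme and uninhibited controls.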
Scp-1 inhibitor – Scp-1 phosphatase inhibitors, primary screen, biochemical, colorimetric, uHTS | Carboxy-terminal domain RNA polymerase II polypeptide A small phosphatase 1 (Homo … | Recombinant Scp1, phosphopeptide, malachite green phosphate absorbance | inhibition, % at 20 µM | 340,000 compounds, 0.88% hits;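 active = inhibition above about 50% at 20 µM, limit read from the data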
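Material: truncated SCP-1 phosphatase (76-261aa) / Buffer or medium: 50 mM Tris acetate pH 5.5, 0.005% Tween-20, 10 mM MgCl2 / Compound dosing: one concentration, 20 µM, with 1.0% DMSO / Incubation: 45 min room-temperature reaction, 5 min colour, 30 min stabiliser / Detection: colorimetric free-phosphate detection, absorbance 630 nm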
Scp1 confirm – Scp-1 phosphatase inhibitors, retest, confirmation, biochemical, colorimetric, single concentration. shares compounds with Scp-1 inhibitor. recombinant SCP-1 catalytic domain, phosphate release, malachite green absorbance. inhibition, % at 20 µM. 2,500 compounds, 61% hits. AID 540281, 2011
MG interference – colorimetric readout interference by compounds, confirmation, artefact control for Scp-1 inhibitor project, biochemical, single concentration | Colorimetric interference counterscreen, malachite green absorbance 630 nm | apparent inhibition (interference), % at 20 µM | 2,500 tested, under 10 active | shares compounds with Scp-1 inhibitor;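 note: compounds added after enzyme reaction finished so only phosphate colour detection is probed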
Scp1 DSF – Scp-1 binding by thermal shift, confirmation, orthogonal assay for Scp-1 inhibitor project, biophysical, differential scanning fluorimetry. shares compounds with Scp-1 inhibitor. Recombinant SCP1, Sypro Orange thermal shift Tm. thermal shift relative to vanadate control, % at 40 µM. 1,500 compounds, 25% hits. AID 540329, 2011;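 active = substances whose mean melting-temperature shift, as a percentage of the reference inhibitor's shift, reaches about 5.3%, limit read from the data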
A number is an active result; i = inactive; nt = not tested or not shown; ! = not active in a repeat. Hits are enriched below; roughly 1.9% of the tested compounds scored in any of these assays.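 Rule for the calls, unless noted: active = inhibition of at least 30% at 20 µM; inactive = the rest.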

SMILES	STEP inh	SUMO1 PPI mod	FAS-TE inh	LMPTP inh	Scp-1 inhibitor	Scp1 confirm	MG interference	Scp1 DSF
CC(=O)Nc1ccc(NC(=O)COC(=O)c2cc([N+](=O)[O-])ccc2N2CCOCC2)cc1	i	i	i	i	i	nt	nt	nt
CCC(C)N(C(=O)COC(=O)c1cc([N+](=O)[O-])ccc1N1CCOCC1)C1CCS(=O)(=O)C1 (configuration not stated)	i	i	i	i	i	nt	nt	nt
CCc1cccc(NC(=O)CCS(=O)(=O)c2ccc(Br)cc2)c1	i	i	i	i	86	65	i	i
C[C@H](CO)N1C[C@H](C)[C@@H](CN(C)Cc2ccncc2)Oc2c(NS(=O)(=O)c3ccc(F)cc3)cccc2C1=O	i	i	i	i	59	i	i	nt
CCOc1ccc(S(=O)(=O)Nc2nc3ccccc3nc2Nc2ccc(N3CCOCC3)cc2)cc1	i	i	i	i	i	nt	nt	nt
Cc1ccc(OCC(=O)N/N=C/C=C/c2ccco2)cc1	i	i	i	i	73	59	i	7.5
COc1ccc(-n2c(SCc3ccccn3)nc3c(c2=O)SCC3)cc1OC	i	i	i	i	i	nt	nt	nt
COc1ccc(C2C(C#N)=C(N)OC3=C2C(=O)CC(C)(C)C3)c(OC)c1OC (configuration not stated)	i	i	i	i	51	i	i	nt
CSc1nc(SCCO)c2sc3nc(-c4ccco4)c4c(c3c2n1)CC(C)(C)OC4	i	60	i	i	79	43	i	7.4
COC(=O)c1ccc(C)c(NC(=O)CSc2sc3c(O)cc(=O)[nH]c3c2C#N)c1	i	i	i	i	68	53	i	12
CCN(CC)CCCCCCCCOC(=O)c1cc(OC)c(OC)c(OC)c1	i	i	i	i	i	nt	nt	nt
Cc1ccc(-n2nnc3c(=O)n(CC(=O)NCc4ccccc4)cnc32)cc1	i	i	i	i	93	86	i	i
O=C(COc1ccccc1)NCC(=O)N1CCCC(C(F)(F)F)C1 (configuration not stated)	i	i	i	i	i	nt	nt	nt
O=C(CN1CSCC1=O)N1CCN(S(=O)(=O)c2ccc(Cl)cc2)CC1	i	i	i	i	i	nt	nt	nt
Cc1cc(Nc2ccccc2)n(-c2ccc(Br)cc2)n1	i	i	i	i	54	i	i	nt
Cc1cc(C=O)c(C)n1-c1cc(C(=O)O)cc(C(=O)O)c1	i	i	i	i	55	52	i	i
CN(CCC#N)S(=O)(=O)c1cc2c3c(c1)CCN3C(=O)CC2	i	i	i	i	i	nt	nt	nt
C[C@@H]1CN([C@@H](C)CO)C(=O)CCCn2cc(nn2)CO[C@H]1CN(C)S(=O)(=O)c1ccc(Cl)cc1	i	i	i	i	nt	nt	nt	nt
O=C(O)c1cccc(NC(=O)c2ccc(COc3ccc(Cl)cc3)cc2)c1	i	i	i	i	i	nt	nt	nt
Cn1c(=O)c2nc(-c3ccc(Cl)cc3Cl)oc2c2ccccc21	i	i	i	89	73	i	i	nt
N#Cc1ccccc1NS(=O)(=O)c1cc2c3c(c1)CCC(=O)N3CCC2	i	i	i	i	i	nt	nt	nt
COc1cccc(-c2cc(C(F)(F)F)nc(-n3cc(C)cn3)n2)c1	i	i	i	i	55	i	i	nt
CC(=O)Nc1cccc(-c2csc(C(C)(O)c3ccc(F)c(F)c3)n2)c1 (configuration not stated)	i	i	i	i	nt	nt	nt	nt
